# Data as given in ChEMBL document CHEMBL1137516, “A novel class of potent NF-kappaB signaling inhibitors” (Bioorg Med Chem Lett, 2007).
# Experiments:
# [1] = Inhibition of NF-kappaB in A549 cells after 5 hrs by reporter gene assay; assay type: cell-based; conditions: Homo sapiens, A549, 5 h
# In short: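 A549 cells stably transfected with a pNF-κB-SEAP reporter were plated at 2 · 10^4/well and left to attach overnight. They were pre-incubated 5 h with compound at 100, 30, 10, 3, 1, 0.3, 0.1 and 0 µM, then stimulated with 10 ng/ml TNF-α for 22 h. Supernatant SEAP was read by chemiluminescence, viability by CellTiter-Blue, with four replicates per concentration.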
# [2] = Inhibition of chymotrypsin like activity of human 20S proteasome
# In short: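 20S proteasome (1.3 µg) was pre-incubated 10 min at room temperature in 25 mM HEPES pH 7.5, 0.5 mM EDTA, 0.033% SDS, then added to compound in DMSO and Suc-LLVY-AMC substrate (75 µM in the substrate solution). Fluorescence (ex 360/em 465 nm) was followed 20 min at 30 °C as RFU/min. Eight inhibitor concentrations were run in triplicate, and IC50 came from a four-parameter logistic fit.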
# PBMC = experiment: Antiproliferative activity against human PBMC; assay type: functional, cell-based
# In short: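 Human peripheral blood mononuclear cells were stimulated with phytohemagglutinin, so the proliferation read-out reflects mainly T-cells.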
# A549 = experiment: Inhibition of NF-kappaB in A549 cells at 20 uM after 5 hrs by reporter gene assay; assay type: cell-based; conditions: Homo sapiens
Structure (SMILES),EC50 [1] [nM],other results
Cc1cc2nc(NC(=O)c3csc(C4CCN(C(=O)c5ccccc5OC(F)(F)F)CC4)n3)[nH]c2cc1C,3000,
COc1cccc(NC(=O)N2CCC(c3nc(C(=O)N4CCN(c5cccc(C(F)(F)F)c5)CC4)cs3)CC2)c1,7200,
O=C(c1csc(C2CCN(S(=O)(=O)c3cccs3)CC2)n1)N1CCN(c2cccc(C(F)(F)F)c2)CC1,20000,
Cc1cc2nccc(N3CCC(c4nc(C(=O)Nc5nc6cc(C(=O)c7ccccc7)ccc6[nH]5)cs4)CC3)n2n1,100,
O=C(Nc1cccc(F)c1)N1CCC(c2nc(C(=O)N3CCN(c4cccc(C(F)(F)F)c4)CC3)cs2)CC1,3400,
O=C(c1ccccc1)c1ccc2[nH]c(NC(=O)c3csc(C4CCN(c5ncnc6nc[nH]c56)CC4)n3)nc2c1,300,
O=C(c1csc(C2CCN(c3ccc(C(F)(F)F)cc3)CC2)n1)N1CCN(c2cccc(C(F)(F)F)c2)CC1,20000,IC50 [2]: 480 nM
COc1cc2ncnc(N3CCC(c4nc(C(=O)Nc5nc6cc(C(=O)c7ccccc7)ccc6[nH]5)cs4)CC3)c2cc1OC,300,
COc1nc(OC)nc(N2CCC(c3nc(C(=O)N4CCN(c5cccc(C(F)(F)F)c5)CC4)cs3)CC2)n1,4700,IC50 (PBMC): 15000 nM
Cc1cc2nnc(C(=O)N3CCC(c4nc(C(=O)N5CCN(c6cccc(C(F)(F)F)c6)CC5)cs4)CC3)c(C)n2n1,> 20000,
COc1nc(OC)nc(N2CCC(c3nc(C(=O)Nc4nc5cc(C(=O)c6ccsc6)ccc5[nH]4)cs3)CC2)n1,400,
O=C(c1ccccc1)c1ccc2[nH]c(NC(=O)c3csc(C4CCN(C(=O)c5ccccc5OC(F)(F)F)CC4)n3)nc2c1,800,
Cc1cc2nnc(C(=O)N3CCC(c4nc(C(=O)NC5CCN(Cc6ccccc6)C5)cs4)CC3)c(C)n2n1 (stereo not given),,IC50 [2]: 580 nM; inhibition (A549): 30%; IC50 (PBMC): 37000 nM
N#Cc1ccc(CN2CCC(c3nc(C(=O)N4CCN(c5cccc(C(F)(F)F)c5)CC4)cs3)CC2)cc1,8500,
O=C(c1ccsc1)c1ccc2[nH]c(NC(=O)c3csc(C4CCN(c5ncnc6ccsc56)CC4)n3)nc2c1,500,
O=C(c1csc(C2CCN(S(=O)(=O)c3ccc(F)cc3Cl)CC2)n1)N1CCN(c2cccc(C(F)(F)F)c2)CC1,20000,
Cc1cc2nnc(C(=O)N3CCC(c4nc(C(=O)Nc5nc6cc(C(=O)c7ccccc7)ccc6[nH]5)cs4)CC3)c(C)n2n1,900,
Cc1cc2nc(NC(=O)c3csc(C4CCN(c5ncnc6ccsc56)CC4)n3)[nH]c2cc1C,300,
COC(=O)c1nc2nccc(N3CCC(c4nc(C(=O)Nc5nc6cc(C(=O)c7ccccc7)ccc6[nH]5)cs4)CC3)n2n1,500,IC50 (PBMC): 2500 nM
O=C(c1ccccc1)c1ccc2[nH]c(NC(=O)c3csc(C4CCN(c5ncnc6ccsc56)CC4)n3)nc2c1,200,IC50 (PBMC): 2200 nM
O=C(c1ccccc1)c1ccc2[nH]c(NC(=O)c3csc(C4CCN(c5ccnc6ncnn56)CC4)n3)nc2c1,100,IC50 (PBMC): 3600 nM
O=C(c1ccccc1)c1ccc2[nH]c(NC(=O)c3csc(C4CCN(c5ccncc5[N+](=O)[O-])CC4)n3)nc2c1,300,
COc1cc(N2CCC(c3nc(C(=O)Nc4nc5cc(C(=O)c6ccccc6)ccc5[nH]4)cs3)CC2)nc(OC)n1,300,IC50 [2]: > 3000 nM
N#Cc1ccc(CN2CCC(c3nc(C(=O)Nc4nc5cc(C(=O)c6ccccc6)ccc5[nH]4)cs3)CC2)cc1,300,
COc1nc(OC)nc(N2CCC(c3nc(C(=O)Nc4nc5cc(C(=O)c6ccccc6)ccc5[nH]4)cs3)CC2)n1,800,
O=C(c1ccccc1)c1ccc2[nH]c(NC(=O)c3csc(C4CCN(c5cc(C(F)(F)F)ncn5)CC4)n3)nc2c1,500,
COc1cc(N2CCC(c3nc(C(=O)N4CCN(c5cccc(C(F)(F)F)c5)CC4)cs3)CC2)nc(OC)n1,5000,
